Reference: ChEMBL document CHEMBL1153046, “Synthesis and antitumor activity of substituted triazolo[4,3-a]pyrimidin-6-sulfonamide with an incorporated thiazolidinone moiety” (2009)

Test system: IGROV-1
Assay: Growth inhibition of human IGROV1 cells after 48 hrs by sulforhodamine B assay
Type: functional
Details: IGROV-1, 48 h
In short: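 NCI 60-cell-line panel. Cells are grown in RPMI1640 with 5% fetal calf serum and 2 mM L-glutamine, seeded at a density set by growth characteristics, and preincubated 24 h. Compound is tested at a minimum of five concentrations at 10-fold dilution, with 48 h continuous exposure. Viability is read by sulforhodamine B protein assay. GI50, TGI and LC50 come from dose-response curves.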

| Compound | GI50 [µM] | LC50 [µM] | TGI [µM] |
| --- | --- | --- | --- |
| COc1ccc(/C=N/c2nc3[nH]nc(C)n3c(=O)c2S(=O)(=O)NN2C(=O)C(CN3CCN(C)CC3)SC2c2cccs2)cc1 (configuration not stated) | 0.78 | > 100 | 97.3 |
| COc1ccc(/C=N/c2nc3[nH]nc(C)n3c(=O)c2S(=O)(=O)NN2C(=O)C(CN3CCOCC3)SC2c2cccs2)cc1 (configuration not stated) | 3.95 | > 100 | 34.8 |
| COc1ccc(/C=N/c2nc3[nH]nc(C)n3c(=O)c2S(=O)(=O)NN2C(=O)C(CN3CCOCC3)SC2c2ccc(OC)cc2)cc1 (configuration not stated) | 26 | > 100 | 97.4 |
| COc1ccc(/C=N/c2nc3[nH]nc(C)n3c(=O)c2S(=O)(=O)NN2C(=O)C(CN3CCN(C)CC3)SC2c2ccc(OC)cc2)cc1 (configuration not stated) | 21 | 93.9 | 44.4 |
